Screening results (PubChem)
Shown are actives, neighbours in structure and some others; about 2.9% of the full set was active somewhere.
PAX8 inh HTS = inhibitors of PAX8-driven TPO luciferase reporter, primary screen, RMG-I cells, single concentration; SteadyGlo, 24 h; inhibition, % at 12.6 µM; 360,000 compounds, 1.2% hits; AID 652154, 2013;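 active means mean replicate inhibition at least 60% with every replicate also reaching 60%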;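 further: luciferase light reporting Pax8 driven TPO promoter activity; plate controls were median of neutral control wells for no effect and mitoxantrone controls for full effect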
GSIS activator = GLuc luminescence reporter in INS-1E cells, primary screen for activators of glucose-dependent secretion of insulin; INS-1E GLuc reporter insulin secretion, 2-3 h; activation, % at 16.6 µM; 370,000 compounds, 0.61% hits;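 active means lowest replicate activation of at least 40%, so every replicate reaches that level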;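 further: 0% = median of neutral control wells and 100% = median of IBMX positive control wells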
HIV Env fusion = inhibitors of HIV-1 Env-driven cell-cell fusion, primary screen, HeLa-JRFL effector, CEM21 target cells, luciferase; AID 651610, 2012; 360,000 compounds, 1.1% hits; inhibition, % at 12.3 µM;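 active means mean replicate inhibition score of at least 50 and every replicate individually at or above 50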;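 further: 0% = plate neutral controls and 100% = maraviroc near 300 nM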
CDK5 inh = inhibitors of human CDK5/p35 kinase, primary screen, biochemical, single concentration | Recombinant CDK5/p35, ADP-Glo luminescence, 60 min | inhibition, % at 10 µM | 330,000 compounds, 0.01% hits | AID 488839, 2010;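 active means highest replicate inhibition of at least 50% and at least 75% of replicates reaching 50%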;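 further: plate controls were DMSO neutral control for no effect and GW8510 at 10 µM for full effect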
Target sequence (Q00535 whole entry, looked up): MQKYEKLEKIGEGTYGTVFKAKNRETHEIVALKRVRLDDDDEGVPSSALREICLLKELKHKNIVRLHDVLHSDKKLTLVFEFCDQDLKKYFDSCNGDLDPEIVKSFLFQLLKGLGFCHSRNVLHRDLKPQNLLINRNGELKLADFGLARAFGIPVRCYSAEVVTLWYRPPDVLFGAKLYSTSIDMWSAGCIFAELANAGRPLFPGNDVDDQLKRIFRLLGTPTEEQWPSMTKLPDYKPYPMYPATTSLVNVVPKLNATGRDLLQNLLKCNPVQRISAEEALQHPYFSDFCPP
Target sequence (Q15078 whole entry, looked up): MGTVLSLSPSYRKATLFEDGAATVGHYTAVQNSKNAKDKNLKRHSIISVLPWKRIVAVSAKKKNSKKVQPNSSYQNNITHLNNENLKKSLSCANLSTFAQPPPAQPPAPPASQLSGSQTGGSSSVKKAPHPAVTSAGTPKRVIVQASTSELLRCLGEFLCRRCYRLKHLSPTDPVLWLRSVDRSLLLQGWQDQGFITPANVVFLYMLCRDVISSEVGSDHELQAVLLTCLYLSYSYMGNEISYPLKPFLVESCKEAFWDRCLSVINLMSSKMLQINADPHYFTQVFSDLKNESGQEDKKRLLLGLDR
Cneo AK release = Cryptococcus neoformans cell lysis inducers, primary screen, AK release luminescence, single concentration | C. neoformans lysis, adenylate kinase release luminescence, 4 h; normalised: neutral wells 0, clomiphene wells 100 | lysis activity, % at 15 µM | 360,000 compounds, 0.2% hits;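 active means mean lysis activity across replicates of at least 80%, whatever share of replicates individually reach that level; inactive means mean lysis activity below 80%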
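Material – Cryptococcus neoformans yeast cells · Quantity – 5 × 10^6 yeast cells/mL · Buffer or medium – YPD medium · Compound – single dose · Timing – 4 h static compound exposure, 37 °C, read 1 h post-reagent · Signal – adenylate kinase release luminescence · Read-out basis – lysis from increased AK signal · Benchmarks – Clomiphene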
dFosB activator = activators of delta FosB homodimer, primary screen, biochemical, fluorescence polarization, TAMRA-CDK5 oligo, single point | Protein FosB (Mus musculus), P13346 | purified delta FosB; percent of positive-control signal above neutral wells | activation, % at 25 µM | 340,000 compounds, 0.99% hits | AID 493131, 2011;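 active means mean activation above about 17%, with every replicate also reaching it, limit read from the data, passing the limit was not always enough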
Starred values were filed as active, the others as inactive; ? = inconclusive; nt = no result given; ! = not confirmed by another sample; [ ] = remark or other dose.

SMILES	PAX8 inh HTS	GSIS activator	HIV Env fusion	CDK5 inh	Cneo AK release	dFosB activator
C[C@@H]1CCCCO[C@H](CN(C)C(=O)CCCN(C)C)[C@H](C)CN([C@@H](C)CO)C(=O)c2cc(NC(=O)Nc3cccc4ccccc34)ccc2O1	-21	-6	31[16.7 µM]	nt	3	nt
CC[C@@]12C(=O)N(c3ccc(C)cc3)C(=O)N1[C@H](c1ccc(Br)cc1)[C@@H]1C(=O)N(C(C)(C)C)C(=O)[C@@H]12	-10	-9	86*	-1	-2	-7
CN(C)S(=O)(=O)c1ccc(N2CCCC2)c(C(=O)NCC2CCCCC2)c1	-3	-6	24	-2	nt	0
Cc1ccc(NC(=O)c2cccs2)cc1NC(=O)c1ccccc1Cl	-5	167*	11	2	1	?
O=C(C[C@@H]1C=C[C@H](NC(=O)Nc2cc(F)ccc2F)[C@@H](CO)O1)NCCCN1CCOCC1	-5	20	2[16.7 µM]	nt	17	nt
O=C(C[C@H]1CC[C@H](NS(=O)(=O)c2ccc(F)cc2)[C@@H](CO)O1)NCCc1ccncc1	1	8	-8[16.7 µM]	nt	2	nt
C[C@H]1CN([C@@H](C)CO)S(=O)(=O)c2ccc(/C=C/c3ccccc3)cc2O[C@H]1CN(C)C(=O)C1CC1	nt	-21	15[16.7 µM]	nt	3	nt
Cc1cccc(OCC(=O)Nc2ccc3c(c2)nc(CCN2CCCCC2)n3C)c1	28	22	8	nt	2	-1
CCOC(=O)c1c(S(=O)(=O)NCCc2ccccc2)c(C)n(C)c1C	-11	-9	-3	0	0	-3
Cc1ccc(S(=O)(=O)N(C)C[C@H]2Oc3ncc(Br)cc3C(=O)N([C@H](C)CO)C[C@H]2C)cc1	-13	-6	33[16.7 µM]	nt	0	nt
Cc1noc(C)c1NC(=O)Nc1ccc2c(c1)C(=O)N([C@@H](C)CO)C[C@H](C)[C@H](CN(C)Cc1ccc(C(=O)O)cc1)O2	nt	7	nt	nt	-3	nt
C[C@@H]1CN([C@H](C)CO)C(=O)c2cc(NC(=O)Nc3ccc(C(F)(F)F)cc3)ccc2O[C@@H](C)CCCCO[C@@H]1CN(C)Cc1ccc(Cl)c(Cl)c1	86*	15	8[16.7 µM]	nt	4	nt
O=c1c(Cl)c(NCCO)cnn1-c1cccc(Cl)c1	-35	46*	-1	1	nt	-1
O=C(Nc1ccccc1)Nc1cc(OCC(F)(F)F)cc(OCC(F)(F)F)c1	95*	4	62*	-3	nt	-1
COC(=O)N(C)C[C@H]1OCc2cn(nn2)CCCC(=O)N([C@@H](C)CO)C[C@@H]1C	35	6	-16	nt	84*!	nt
c1ccc(COc2cccc(-c3cc4nc(NCCOc5ccccc5)ccn4n3)c2)cc1	15	nt	23	nt	0	nt
CN1CC(c2ccccc2)C2(SC(=S)N(Cc3ccco3)C2=O)C12C(=O)Nc1ccccc12 (configuration not stated)	nt	nt	77*	2	-1	-6
Cn1nnnc1Sc1ncnc2scc(-c3cccc(S(C)(=O)=O)c3)c12	106*	33	-303	0	1	0
Cc1ccc2nc(NCCCO)nc(-c3ccccc3)c2c1	-14	nt	-478	-2	-2	-2
COc1cccc2c1C(=O)c1c(O)c3c(c(O)c1C2=O)CC(O)(C(=O)CO)CC3OC1CC(N(C)C)C(O)C(C)O1 (configuration not stated)	112*	nt	59*	1	nt	-382
COCCNc1nc(Oc2ccc(NC(C)=O)cc2)c2sc(-c3ccccc3)cc2n1	-47	7	-29	nt	-2	nt
CCN(CC)CCNc1nc2cc(OC)c(OC)cc2c2nc(-c3ccccc3)nn12	-2	10	-62	1	0	151*
CC1(C)Cc2c(c(N3CCOCC3)nc3sc4c(NCCN)ncnc4c23)CO1	-2	52*	14	-1	nt	-4
COc1ccc(CCn2c(C)cc(C(=O)CSc3nc(N)cc(=O)[nH]3)c2C)cc1	nt	-30	70*	2	-2	0
Cc1[nH]c2ccccc2c1C(=O)CSc1nc2cc(S(=O)(=O)N3CCCCC3)ccc2o1	22	nt	65*	2	1	5
SMILES	PAX8 inh HTS	GSIS activator	HIV Env fusion	CDK5 inh	Cneo AK release	dFosB activator
Cc1cc(O)c(Sc2ncn[nH]2)cc1NS(=O)(=O)c1ccc(Cl)cc1	7	5	nt	-2	-1	0
Cc1cccc(NC(=O)CNC(=O)COc2ccc(C(=O)c3ccc(F)cc3)cc2)c1C	18	0	27	1	nt	3
CCCN(C)C[C@@H]1Oc2cc(C3=CCCC3)ccc2S(=O)(=O)N([C@@H](C)CO)C[C@@H]1C	nt	25	-15[16.7 µM]	nt	nt	nt
CCOC1=C2[C@H](c3ccccc3)N(S(=O)(=O)c3ccc(C)cc3)[C@H](C(C)C)[C@H]2C(C#N)(C#N)C(C#N)(C#N)C1	28	-5	107*	nt	nt	nt
O=C(C1CCCC1)N1C[C@@H]2[C@H](c3ccccc31)[C@@H](CO)N2C(=O)Nc1cccc(F)c1	-10	-10	nt	nt	0	nt
CC(C)NC(=O)N1CC2(C1)[C@H](c1ccccc1)[C@@H](CO)N2C(=O)C1CCOCC1	nt	10	nt	nt	nt	nt
CCCCCc1c(-c2ccc(F)cc2F)ncn1CCc1ccccc1OC	-42	104*	25	nt	nt	nt
CO[C@H]1CN(C)C(=O)c2ccc(NC(C)=O)cc2OC[C@@H](C)N(CC2CC2)C[C@@H]1C	nt	21	3[16.7 µM]	nt	1	nt
Cc1cccc(-c2ccc([C@H]3[C@@H](CO)N4CCCCN(C(=O)NC(C)C)C[C@H]34)cc2)c1	-7	-12	nt	nt	-1	nt
Cc1cccc(-c2ccc([C@@H]3[C@H]4CN(C(=O)c5ccc6c(c5)OCO6)CCCCN4[C@H]3CO)cc2)c1	13	4	nt	nt	86*	nt
CCC(=O)N(C)C[C@H]1Oc2cc(/C=C/c3ccccc3)ccc2S(=O)(=O)N([C@@H](C)CO)C[C@H]1C	nt	-31	59*[16.7 µM]	nt	3	nt
COc1ccc(Nc2c3c(nc4ccccc24)CCCC3)cc1OC	1	15	1	1	nt	2
CCN(CC)c1nc(Nc2ccccc2)nc(Oc2ccc(=O)[nH]n2)n1	nt	8	91*	-2	-4	-20
O=C(CCN1C(=O)/C(=C/c2ccccc2Cl)SC1=S)NCCc1ccc(O)cc1	52	-6	8	-1	-2	23*
C[C@H](CO)N1C[C@H](C)[C@@H](CN(C)Cc2ccccc2)Oc2ncc(C3=CCCCC3)cc2C1=O	nt	-1	24[16.7 µM]	nt	1	nt
O=C(NCC1CC1)[C@@H]1[C@@H](CO)[C@@H]2Cn3c(cccc3=O)[C@@H]2N1Cc1cncnc1	nt	0	8[16.7 µM]	nt	-1	nt
O=C(Cc1ccccc1)N[C@H]1C=C[C@@H](CC(=O)N2CCOCC2)O[C@H]1CO	-14	1	2[16.7 µM]	nt	93*	nt
CC1CCN(CCCNC(=O)c2ccc3c(Cl)c4c(nc3c2)CCCC4)CC1	27	-20	57*	0	nt	-29
